In brackets after ≈: the same amount, converted by molar mass. Activity calls are given as the source filed them. The calls are words filed in the database; no cut-off is given here.
Columns and labels:
[1] = tested on: Mycobacterium tuberculosis; experiment: Antitubercular activity against Mycobacterium tuberculosis H37Rv after 24 hrs by BACTEC radiometric susceptibility assay; format: functional
Method in brief: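 BACTEC radiometric assay in 7H12 (12B) medium with 14C-palmitic acid as substrate; 14CO2 output read daily as Growth Index (GI) at 37 °C ± 1 °C. H37Rv inoculum grown in 12B vial to GI around 300. Compounds dissolved in DMSO. Control vial held 1:100 diluted bacterial suspension. Reading continued until control GI reached 30 or more. Daily change in GI compared with control to set susceptibility and MIC.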

[2] = Selectivity index, ratio of CC50 for african green monkey Vero cells to MIC for Mycobacterium tuberculosis H37Rv; format: functional
[3] = Cytotoxicity against african green monkey Vero cells after 24 hrs by resazurin assay; format: cell-based; settings: chlorocebus sabaeus
Method in brief: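 Vero cells (ATCC CCL-81) seeded overnight at 1 × 10⁴–[…] cells/well in RPMI with 10% heat-inactivated FBS, 37 °C, 5% CO2. Exposed in triplicate to serial dilutions, 100 to 1.56 µg/mL. Resazurin (0.1%) added for 4–5 h. Read visually (purple to pink or colourless) and by fluorescence, excitation 530 nm, emission 590 nm.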

[4] = tested on: Mycobacterium tuberculosis; experiment: Antitubercular activity against drug-sensitive Mycobacterium tuberculosis 2280 after 24 hrs by BACTEC radiometric susceptibility assay; format: functional; settings: Mycobacterium tuberculosis, 2280, 24 h
[5] = tested on: Mycobacterium tuberculosis; experiment: Antitubercular activity against Mycobacterium tuberculosis H37Rv infected in mouse J774A.1 cells assessed as growth index at 2 times MIC after 8 days by BACTEC radiometric susceptibility assay; format: functional
Method in brief: (§1)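 J774A.1 murine macrophages infected with H37Rv (grown in 7H9 with BSA, dextrose, catalase, washed in serum-free RPMI) at MOI 1:20 for 6 h, 37 °C, 5% CO2. Seeded in triplicate, 5 × 10⁵ cells/well. Daily medium change with complete RPMI containing compound at 1× or 2× MIC. Cells lysed with 0.05% SDS on day 0 and day 6. Lysates inoculated into BACTEC vials, GI followed over 8 days.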

[6] = tested on: Mycobacterium tuberculosis; experiment: Antitubercular activity against Mycobacterium tuberculosis H37Rv infected in mouse J774A.1 cells assessed as growth index at MIC after 8 days by BACTEC radiometric susceptibility assay; format: functional; method in brief: as §1
[7] = tested on: Mycobacterium tuberculosis; experiment: Antitubercular activity against Mycobacterium tuberculosis H37Rv at 25 ug/mL after 24 hrs by BACTEC radiometric susceptibility assay; format: functional, organism-based
[8] = tested on: Mycobacterium tuberculosis; experiment: Antitubercular activity against Mycobacterium tuberculosis H37Rv at 50 ug/mL after 24 hrs by BACTEC radiometric susceptibility assay; format: functional, organism-based

SMILES	MIC [1]	also measured
CC(=O)OC[C@H]1O[C@H](OC(C)(C)C)C=CC1=O	6.25 µg/mL (≈ 25.8 µM)	–
CC(C)CO[C@@H]1C=CC(=O)[C@@H](CO)O1	12.5 µg/mL (≈ 62.4 µM)	–
CCCCCO[C@@H]1C=CC(=O)[C@@H](COC(=O)C(C)(C)C)O1	1.56 µg/mL (≈ 5.23 µM)	Selectivity Index [2]: 1.41; CC50 at 24 h [3]: 7.38 µM
CC(C)CCO[C@@H]1C=C([C@H](O)c2ccc([N+](=O)[O-])cc2[N+](=O)[O-])C(=O)[C@@H](COC(=O)C(C)(C)C)O1	6.25 µg/mL (≈ 12.6 µM)	–
CO[C@@H]1C=CC(=O)[C@@H](COC(=O)C(C)(C)C)O1	6.25 µg/mL (≈ 25.8 µM)	–
CC(C)CO[C@@H]1C=CC(=O)[C@@H](COC(=O)C(C)(C)C)O1	3.12 µg/mL (≈ 11 µM)	Selectivity Index [2]: 2.56; CC50 at 24 h [3]: 28.2 µM
CC(C)CCO[C@@H]1C=CC(=O)[C@@H](COC(=O)C(C)(C)C)O1	0.78 µg/mL (≈ 2.61 µM)	Selectivity Index [2]: 13.5; MIC [4]: 0.78 µg/mL (≈ 2.61 µM); Growth_index [5]: 10; CC50 at 24 h [3]: 36 µM; Growth_index [6]: 10
COc1ccc(O[C@@H]2C=CC(=O)[C@@H](CO)O2)cc1	–	Activity [7]: inactive
CO[C@H]1/C=C/O[C@@]2(C)Oc3c(C)c(O)c4c(O)c(c(/C=N/N5CCN(C)CC5)c(O)c4c3C2=O)NC(=O)/C(C)=C\C=C\[C@H](C)[C@H](O)[C@@H](C)[C@@H](O)[C@@H](C)[C@H](OC(C)=O)[C@@H]1C [RIFAMPIN]	2 µg/mL (≈ 2.43 µM)	–
CO[C@@H]1C=CC(=O)[C@@H](COC(C)=O)O1	6.25 µg/mL (≈ 31.2 µM)	–
CC(C)(C)O[C@@H]1C=CC(=O)[C@@H](COC(=O)C(C)(C)C)O1	6.25 µg/mL (≈ 22 µM)	–
CC(C)O[C@@H]1C=CC(=O)[C@@H](CO)O1	25 µg/mL (≈ 134 µM)	–
CCCCO[C@@H]1C=CC(=O)[C@@H](COC(=O)C(C)(C)C)O1	3.12 µg/mL (≈ 11 µM)	Selectivity Index [2]: 3.85; CC50 at 24 h [3]: 42.5 µM
CO[C@@H]1C=C([C@H](O)c2ccc(C#N)cc2)C(=O)[C@@H](COC(=O)C(C)(C)C)O1	12.5 µg/mL (≈ 33.5 µM)	–
CC(C)O[C@@H]1C=C(CO)C(=O)[C@@H](COC(=O)C(C)(C)C)O1	25 µg/mL (≈ 83.2 µM)	–
CC(C)CCO[C@@H]1C=C[C@H](O)[C@@H](CO)O1	–	Activity [8]: inactive
CC(C)CO[C@@H]1C=C([C@H](O)c2ccc(C#N)cc2)C(=O)[C@@H](COC(=O)C(C)(C)C)O1	6.25 µg/mL (≈ 15 µM)	–
CN[C@@H]1[C@H](O[C@H]2[C@H](O[C@H]3[C@H](O)[C@@H](O)[C@H](N=C(N)N)[C@@H](O)[C@@H]3N=C(N)N)O[C@@H](C)[C@]2(O)C=O)O[C@@H](CO)[C@H](O)[C@H]1O [STREPTOMYCIN]	6 µg/mL (≈ 10.3 µM)	–
CC(=O)OC[C@H]1O[C@H](OCCC(C)C)C=CC1=O	0.78 µg/mL (≈ 3.04 µM)	Selectivity Index [2]: 6.6; CC50 at 24 h [3]: 19.8 µM
CC(C)O[C@@H]1C=CC(=O)[C@@H](COC(=O)C(C)(C)C)O1	3.12 µg/mL (≈ 11.6 µM)	Selectivity Index [2]: 1.09; CC50 at 24 h [3]: 12.5 µM
Cc1ccc(S(=O)(=O)OC[C@H]2O[C@H](OC(C)C)C=CC2=O)cc1	3.12 µg/mL (≈ 9.18 µM)	Selectivity Index [2]: 1.4; CC50 at 24 h [3]: 13.4 µM
CC(=O)OC[C@H]1O[C@H](OCCC(C)C)C=C([C@H](O)c2ccc([N+](=O)[O-])cc2)C1=O	3.12 µg/mL (≈ 7.67 µM)	Selectivity Index [2]: 1.8; CC50 at 24 h [3]: 14.3 µM
CC(=O)OC[C@H]1O[C@H](OCCC(C)C)C=C([C@H](O)c2ccc([N+](=O)[O-])cc2[N+](=O)[O-])C1=O	6.25 µg/mL (≈ 13.8 µM)	–

SMILES	MIC [1]	also measured
CC(C)CCO[C@@H]1C=CC(=O)[C@@H](CO[Si](C)(C)C(C)(C)C)O1	12.5 µg/mL (≈ 38 µM)	–
CO[C@@H]1C=CC(=O)[C@@H](CO)O1	25 µg/mL (≈ 158 µM)	–
CC(C)(C)C(=O)OC[C@H]1O[C@H](OCC2CC2)C=CC1=O	3.12 µg/mL (≈ 11.1 µM)	Selectivity Index [2]: 6.96; CC50 at 24 h [3]: 77.2 µM
O=C1C=C[C@@H](OCC2CC2)O[C@@H]1CO	25 µg/mL (≈ 126 µM)	–
CC(C)CCO[C@H]1O[C@H](COC(=O)C(C)(C)C)C(=O)[C@@H]2O[C@H]12	12.5 µg/mL (≈ 39.8 µM)	–
CCCCCCCCCCO[C@@H]1C=CC(=O)[C@@H](CO)O1	12.5 µg/mL (≈ 44 µM)	–
CC(=O)OC[C@H]1O[C@H](OC(C)C)C=CC1=O	3.12 µg/mL (≈ 13.7 µM)	Selectivity Index [2]: 7.6; CC50 at 24 h [3]: 104 µM
CC(C)O[C@@H]1C=C([C@H](O)c2ccc(C#N)cc2)C(=O)[C@@H](COC(=O)C(C)(C)C)O1	6.25 µg/mL (≈ 15.6 µM)	–
CCCCCCCCCCO[C@@H]1C=C([C@H](O)c2ccc(C#N)cc2)C(=O)[C@@H](COC(=O)C(C)(C)C)O1	12.5 µg/mL (≈ 25 µM)	–
COc1ccc(O[C@@H]2C=CC(=O)[C@@H](COC(=O)C(C)(C)C)O2)cc1	6.25 µg/mL (≈ 18.7 µM)	–
CC(C)CCO[C@@H]1C=C(CO)C(=O)[C@@H](COC(=O)C(C)(C)C)O1	25 µg/mL (≈ 76.1 µM)	–
CC(C)(C)O[C@@H]1C=CC(=O)[C@@H](CO)O1	25 µg/mL (≈ 125 µM)	–
CCCCCCO[C@@H]1C=CC(=O)[C@@H](COC(=O)C(C)(C)C)O1	3.12 µg/mL (≈ 10 µM)	Selectivity Index [2]: 0.48; CC50 at 24 h [3]: 4.8 µM
CC(C)CCO[C@@H]1C=CC(=O)[C@@H](CC#N)O1	12.5 µg/mL (≈ 56 µM)	–
CCCCCCCCCCO[C@@H]1C=CC(=O)[C@@H](COC(=O)C(C)(C)C)O1	12.5 µg/mL (≈ 33.9 µM)	–
CCCCCCCCCCO[C@@H]1C=C([C@H](O)c2ccc([N+](=O)[O-])cc2)C(=O)[C@@H](COC(C)=O)O1	25 µg/mL (≈ 52.4 µM)	–
CC(C)CCO[C@@H]1C=CC(=O)[C@@H](CO)O1	6.25 µg/mL (≈ 29.2 µM)	–
Cc1ccc(S(=O)(=O)OC[C@H]2O[C@H](OC(C)C)C=C([C@H](O)c3ccc([N+](=O)[O-])cc3)C2=O)cc1	6.25 µg/mL (≈ 12.7 µM)	–
CC(C)CCO[C@@H]1C=C([C@H](O)c2ccc(C#N)cc2)C(=O)[C@@H](COC(=O)C(C)(C)C)O1	6.25 µg/mL (≈ 14.6 µM)	–
CCCCCCCCCCO[C@@H]1C=C[C@H](O)[C@@H](CO)O1	–	Activity [8]: inactive
CCCCCCCCCCO[C@@H]1C=CC(=O)[C@@H](COC(C)=O)O1	6.25 µg/mL (≈ 19.1 µM)	–
CC(=O)OCC1=C[C@@H](OCCC(C)C)O[C@H](COC(=O)C(C)(C)C)C1=O	–	Activity [8]: inactive

Source: ChEMBL document CHEMBL1782055, “2,3-dideoxy hex-2-enopyranosid-4-uloses as promising new anti-tubercular agents: design, synthesis, biological evaluation and SAR studies” (Eur J Med Chem, 2011)
